The values below come from paper PMC2911665 (The Journal of Cell Biology, 2010).

The Kd is the concentration at which binding is half-saturated.

Assay [1] relates to iNOS degradation in Spsb2T/+ BMDMs. The assay can be described thus: iNOS degradation in Spsb2T/+ BMDMs after LPS/IFN-γ stimulation and wash. The format is cell-based, mouse. As to conditions: 10 µM MG-132 in fresh medium after wash. The method in brief:
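Bone marrow macrophages (>95% CD11b+ after 6 d culture) from littermate controls, SPSB2-transgenic or SOCS-box-deleted transgenic mice, stimulated overnight with LPS/IFN-γ or left unstimulated. Washed, refed with medium ±10 µM MG-132 (proteasome inhibitor), lysed at set times after wash. Lysates run on SDS-PAGE, blotted with anti-iNOS, peroxidase secondary and ECL. Membranes stripped (0.1 M Gly, pH 2.9) and reprobed for tubulin as loading control.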

In the next assay the target is SPSB2. Conditions: SPSB2 binding to Par-4; ref Woo et al., 2006; cited from earlier work.
The next assay has as its target SPSB1. Conditions: SPSB1 binding to Par-4; ref Woo et al., 2006; cited from earlier work.
In a further assay the target is T1, Y120A-SPSB2 (12–224) (mouse, UniProt O88838 12-224, Y120A).
T1 sequence (looked up): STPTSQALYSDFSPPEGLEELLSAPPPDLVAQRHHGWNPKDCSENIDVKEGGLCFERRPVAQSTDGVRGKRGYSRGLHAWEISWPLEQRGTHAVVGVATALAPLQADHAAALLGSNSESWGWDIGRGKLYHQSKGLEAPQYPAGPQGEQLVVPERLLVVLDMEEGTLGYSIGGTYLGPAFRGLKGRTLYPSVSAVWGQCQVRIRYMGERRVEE
The assay can be described thus: ITC. In general terms: ITC needs no label: the signal is the heat of the interaction.

Assay [2] has as its target T2, SPSB2 SPRY domain (residues 12–224) (mouse, UniProt O88838 12-224).
T2 sequence (looked up): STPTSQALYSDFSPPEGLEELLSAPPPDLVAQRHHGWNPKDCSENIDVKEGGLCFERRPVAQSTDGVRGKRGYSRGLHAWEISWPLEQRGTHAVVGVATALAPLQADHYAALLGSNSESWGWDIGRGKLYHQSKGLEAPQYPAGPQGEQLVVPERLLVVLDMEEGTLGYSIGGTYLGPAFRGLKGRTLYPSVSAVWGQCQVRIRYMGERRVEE
In words: ITC.

Where a SMILES comes first, the peptide text is derived from it. The star is where a group is joined. Cbz = O=C(OCc1ccccc1)*

As to `CC(C)C[C@@H](C=O)NC(=O)[C@H](CC(C)C)NC(=O)[C@H](CC(C)C)NC(=O)OCc1ccccc1` [MG-132] (Cbz-Leu-Leu-Leu-aldehyde), the “effect on enhanced iNOS degradation” value in assay [1] is given as “abrogated”.

B1: Par-4: prostate apoptosis response protein 4, SPSB binding partner containing ELNNNL (human) (protein, UniProt Q96IZ0 1-340, looked up)
PRKC apoptosis WT1 regulator …: MATGGYRTSSGLGGSTTDFLEEWKAKREKMRAKQNPPGPAPPGGGSSDAAGKPPAGALGTPAAAAANELNNNLPGGAPAAPAVPGPGGVNCAVGSAMLTRAAPGPRRSEDEPPAASASAAPPPQRDEEEPDGVPEKGKSSGPSARKGKGQIEKRKLREKRRSTGVVNIPAAECLDEYEDDEAGQKERKREDAITQQNTIQNEAVNLLDPGSSYLLQEPPRTVSGRYKSTTSVSEEDVSSRYSRTDRSGFPRYNRDANVSGTLVSSSTLEKKIEDLEKEVVRERQENLRLVRLMQDKEEMIGKLKEEIDLLNRDLDDIEDENEQLKQENKTLLKVVGQLTR
In the case of B1, the values for the Kd at SPSB2 and on SPSB1 were 4700 nM and 146 nM, respectively.

Turning to Ac-KEEKDINNNVKKT-NH2 [iNOS N-terminal peptide, wild type (Ac-KEEKDINNNVKKT-NH2)], the “fold reduction of affinity against wild-type SPSB2 (12–224)” value with Y120A-SPSB2 (12–224) was roughly 5000 fold. The Kd in assay [2] was found to be 13.3 ± 3 nM.

In the case of Ac-KEEKDINNNAKAT-NH2 [iNOS N-terminal peptide N (Ac-KEEKDINNNAKAT-NH2)], the Kd in assay [2] stood at 180 ± 39 nM.

In the case of Ac-KEEADINNNAKAT-NH2 [iNOS N-terminal peptide O (Ac-KEEADINNNAKAT-NH2)], the Kd in assay [2] was determined as 311 ± 37 nM.

As for Ac-KEEKDIQNNVKKT-NH2 [iNOS N-terminal peptide H (Ac-KEEKDIQNNVKKT-NH2)], binding in assay [2] was characterised by a dissociation constant (Kd) of 40500 nM.

As to Ac-KEAADINNNVKKT-NH2 [iNOS N-terminal peptide D (Ac-KEAADINNNVKKT-NH2)], binding in assay [2] was put at a Kd of 65.4 ± 7.4 nM.

In assay [2], Ac-KEEADINNNVKKT-NH2 [iNOS N-terminal peptide C (Ac-KEEADINNNVKKT-NH2)] came in with a Kd of 127 ± 23 nM.

Molecule Ac-KEEKDINNNVKAT-NH2 [iNOS N-terminal peptide M (Ac-KEEKDINNNVKAT-NH2)] came in with a Kd in assay [2] of 29.8 ± 12.2 nM.

In the case of Ac-KEEKDINNNAKKT-NH2 [iNOS N-terminal peptide L (Ac-KEEKDINNNAKKT-NH2)], the Kd in assay [2] turned out to be 56.8 ± 11.2 nM.

For Ac-KEEKDANNNVKKT-NH2 [iNOS N-terminal peptide F (Ac-KEEKDANNNVKKT-NH2)], in assay [2], the Kd amounted to 23.5 ± 9.9 nM.

Take Ac-KEAKDINNNVKKT-NH2 [iNOS N-terminal peptide B (Ac-KEAKDINNNVKKT-NH2)]: in assay [2], the Kd came to 14 ± 3 nM.

In assay [2], Ac-KEEKDINANVKKT-NH2 [iNOS N-terminal peptide I (Ac-KEEKDINANVKKT-NH2)] had a Kd of 826 ± 20 nM.

Molecule Ac-KEEKDIANNVKKT-NH2 [iNOS N-terminal peptide G (Ac-KEEKDIANNVKKT-NH2)] yielded a Kd in assay [2] of 17200 nM.

For the molecule Ac-KEEKAINNNVKKT-NH2 [iNOS N-terminal peptide E (Ac-KEEKAINNNVKKT-NH2)], the Kd in assay [2] is 21600 ± 750 nM.
